Measurements gathered from unrelated publications.
Each line is one published result; the experiments were not run side by side.
Target: Serine/threonine-protein kinase ULK2 (ULK2, Homo sapiens, UniProt Q8IYT8)
Sequence (Q8IYT8 1-1036, as in one of the studies): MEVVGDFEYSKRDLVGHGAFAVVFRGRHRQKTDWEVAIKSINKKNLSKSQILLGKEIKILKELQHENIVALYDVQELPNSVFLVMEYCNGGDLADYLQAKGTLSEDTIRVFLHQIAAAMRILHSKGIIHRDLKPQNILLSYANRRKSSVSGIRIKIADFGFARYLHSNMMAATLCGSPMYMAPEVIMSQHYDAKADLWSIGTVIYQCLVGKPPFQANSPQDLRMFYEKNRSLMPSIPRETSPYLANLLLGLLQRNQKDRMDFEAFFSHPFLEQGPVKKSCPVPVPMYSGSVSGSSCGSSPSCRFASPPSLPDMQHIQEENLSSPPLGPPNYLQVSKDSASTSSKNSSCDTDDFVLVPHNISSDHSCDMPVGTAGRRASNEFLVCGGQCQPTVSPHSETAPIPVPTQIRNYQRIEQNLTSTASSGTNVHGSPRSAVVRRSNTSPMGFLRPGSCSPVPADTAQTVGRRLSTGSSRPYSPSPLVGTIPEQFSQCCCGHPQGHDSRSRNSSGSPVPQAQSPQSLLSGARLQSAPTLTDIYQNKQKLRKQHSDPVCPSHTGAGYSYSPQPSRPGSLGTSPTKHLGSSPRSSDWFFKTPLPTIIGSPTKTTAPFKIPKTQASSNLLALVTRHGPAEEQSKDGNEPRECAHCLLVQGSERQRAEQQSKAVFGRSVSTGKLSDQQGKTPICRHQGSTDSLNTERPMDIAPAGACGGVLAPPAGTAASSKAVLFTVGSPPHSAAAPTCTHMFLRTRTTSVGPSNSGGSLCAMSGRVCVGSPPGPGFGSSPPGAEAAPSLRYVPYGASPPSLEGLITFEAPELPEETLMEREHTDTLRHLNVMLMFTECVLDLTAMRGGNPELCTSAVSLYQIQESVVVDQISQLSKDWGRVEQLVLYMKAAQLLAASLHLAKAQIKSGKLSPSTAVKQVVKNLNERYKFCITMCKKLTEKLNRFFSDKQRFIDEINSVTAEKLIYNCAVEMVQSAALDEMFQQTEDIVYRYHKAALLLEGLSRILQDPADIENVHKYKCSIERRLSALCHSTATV

Structure (SMILES) | effect on | method | concentration | remaining binding [%]
c1cncc(-c2cccc(Nc3nccc(NC4CCCCC4)n3)c2)c1 | binding | competition with immobilised ligand | 10 µM | 80
F[C@@H]1CCN(c2nccc(-c3cnn4ncccc34)n2)C1 | binding | – | 1 µM | 100
C[C@@H]1CN(c2ccc3ncc(-c4ccc5[nH]nc(C6CC6)c5c4)n3n2)C[C@H](C)O1 | binding | competition with immobilised ligand | 0.5 µM | 91
O=C1CCc2cc(Nc3cc(OC4CCOCC4)c([N+](=O)[O-])cc3Cl)ccc2N1 | cell-free assay | competition with immobilised ligand | 1 µM | 99
C[C@@H](c1ccc(-n2cnc3c(N)ncnc32)cc1)N1CCc2nn(C)c(Cc3ccccc3)c2C1=O | binding | competition with immobilised ligand | 0.1 µM | 70
CN(C)c1nccc(-c2cnc3ncccn23)n1 | binding | – | 1 µM | 74
COc1cnc(Nc2cccc(S(N)(=O)=O)c2)nc1N1CCN(c2ccccc2)C(=O)C1 | binding | competition with immobilised ligand | 1 µM | 51
C[C@H]1CCN(c2nccc(-c3cnn4ncccc34)n2)C1 | binding | – | 1 µM | 63
CS(=O)(=O)c1cc(C2(NC(=O)c3cncc4c3cnn4-c3ccc(F)cc3)CC2)ccn1 | cell-free assay | competition with immobilised ligand | 1 µM | 92
CC1CCCN1c1nccc(-c2cnn3ncccc23)n1 (stereo not shown) | binding | – | 1 µM | 74
Nc1ncc2c(n1)-c1c([nH]c3ccc(C#CC4CC4)cc13)CCCC2 | binding | competition with immobilised ligand | 1 µM | 100
O=C(c1ccc(Nc2nccc(-c3cc4ccccc4s3)n2)cc1)N1CCC(N2CCCC2)CC1 | binding | competition with immobilised ligand | 1 µM | 87
CCS(=O)(=O)c1cc2cc(C[C@](O)(CC(C)(C)c3ccc(F)cc3C(N)=O)C(F)(F)F)[nH]c2cn1 | cell-free assay | competition with immobilised ligand | 1 µM | 100
CC(C)(C)c1ccc(-c2nc(CBr)nn2-c2cccc(O)c2)cc1 | cell-free assay | competition with immobilised ligand | 10 µM | 92
COc1cnc(Nc2cccc(S(N)(=O)=O)c2)nc1N1CCN(c2ccccc2)CC1 | binding | competition with immobilised ligand | 1 µM | 96
O=C(NS(=O)(=O)c1ccc(NCC2CCOCC2)c([N+](=O)[O-])c1)c1ccc(N2CCN(Cc3ccc(C(F)(F)F)cc3-c3ccc(Cl)cc3)CC2)cc1Oc1cnc2[nH]ccc2c1 | cell-free assay | competition with immobilised ligand | 1 µM | 100
CCN1CCN(Cc2ccc(C(=O)Nc3ccc(C)c(Oc4ccc5c(c4)CC(=O)N5)c3)cc2C(F)(F)F)CC1 | binding | competition with immobilised ligand | 1 µM | 100
O=C(NCCCN1CCOCC1)c1ccc(Nc2ncc(Cl)c(-c3ccc(Cl)s3)n2)cc1 | binding | competition with immobilised ligand | 1 µM | 24
CCCOc1ccc([C@H]2[C@H](C(=O)O)[C@@H](c3ccc4c(c3)OCO4)CN2CC(=O)Nc2c(CC)cccc2CC)cc1 | cell-free assay | competition with immobilised ligand | 1 µM | 55
Cc1cnn2ncc(-c3ccnc(N(C)C)n3)c2c1 | binding | – | 1 µM | 92
Cc1cnc(Nc2ccc(C(=O)N3CCC(N4CCCC4)CC3)cc2)nc1-c1cc2ccccc2s1 | binding | competition with immobilised ligand | 1 µM | 12
CNCc1ccccc1-c1csc([C@H](C)Nc2nc(C)nc3cc(OC)c(OC)cc23)c1 | cell-free assay | competition with immobilised ligand | 1 µM | 100
CN(c1nccc(-c2cnn3ncccc23)n1)C1CC1 | binding | – | 1 µM | 100
COCCOc1nc(-c2ccc(Cl)nc2)nc2c1CN(C(=O)c1ncn3ccccc13)CC2 | cell-free assay | competition with immobilised ligand | 0.1 µM | 100
O=C(NCC1CCOCC1)c1n[nH]cc1NC(=O)c1c(F)cccc1F | binding | competition with immobilised ligand | 1 µM | 81
